The results in this text go back to ChEMBL document CHEMBL1152771, “Identification of Shc Src homology 2 domain-binding peptoid-peptide hybrids” (J Med Chem, 2009).

In experiment [1] the target is T1, SHC-transforming protein 1 (Homo sapiens) (UniProt P29353).
T1 sequence (whole entry): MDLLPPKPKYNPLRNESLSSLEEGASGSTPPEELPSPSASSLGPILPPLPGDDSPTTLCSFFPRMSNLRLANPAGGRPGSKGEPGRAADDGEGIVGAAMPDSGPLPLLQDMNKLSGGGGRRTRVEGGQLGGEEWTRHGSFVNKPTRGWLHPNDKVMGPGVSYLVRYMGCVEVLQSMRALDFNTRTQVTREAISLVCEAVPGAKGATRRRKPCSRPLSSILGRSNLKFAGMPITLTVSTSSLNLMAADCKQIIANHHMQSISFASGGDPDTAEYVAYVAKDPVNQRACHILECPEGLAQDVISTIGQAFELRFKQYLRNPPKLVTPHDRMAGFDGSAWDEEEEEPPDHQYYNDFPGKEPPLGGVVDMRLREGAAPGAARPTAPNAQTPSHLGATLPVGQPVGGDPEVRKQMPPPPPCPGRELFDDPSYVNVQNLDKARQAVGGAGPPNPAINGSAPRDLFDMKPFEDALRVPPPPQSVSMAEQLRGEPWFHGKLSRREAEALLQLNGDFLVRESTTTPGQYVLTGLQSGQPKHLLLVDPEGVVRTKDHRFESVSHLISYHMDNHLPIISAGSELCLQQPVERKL
As to the kind of experiment: Inhibition of Shc Src homology 2 domain binding to cMet expressed in human B5/589 cells at 10 uM. Type of experiment: cell-based. The essentials: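 B5/589 human mammary epithelial cells serum-starved 48 h, then exposed 1 h to peptide (10 μM) or none. HGF stimulation at 50 ng/mL for 20 min, then lysis in cold detergent buffer (pH 7.4). c-Met captured with biotinylated antibody on streptavidin resin; co-precipitated Shc and recovered c-Met detected by SDS-PAGE and immunoblot with chemiluminescence.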

Experiment [2] deals with T1, SHC-transforming protein 1 (Homo sapiens). As to the kind of experiment: (§1) Binding affinity to Shc Src homology 2 domain by fluorescence anisotropy. The essentials:
(§2)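 Direct binding: 5 nM N-terminal fluorescein-labelled peptide in 10 mM HEPES, 150 mM NaCl pH 7.5 with 10% (v/v) DMSO; Shc SH2 protein serially diluted from 100 μM. Excitation 485 nm, parallel and perpendicular emission at 535 nm. Kd from fitting anisotropy versus protein concentration to a single-site binding model.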
For orientation: Polarisation of emitted light reports the rotation of a fluorescent probe.

Experiment [3] concerns the target T2, SHC-transforming protein 1 (Homo sapiens, UniProt P29353).
T2 sequence (P29353 whole entry): T1 sequence (whole entry)
The description is as §1. The essentials: as §2

Experiment [4] addresses T2, SHC-transforming protein 1. As to the kind of experiment: Displacement of FITC-tagged NH-(CH2)4-CO-phospho-tyrosine-glutamine-glycine-leucine-serine-amide from Shc Src homology 2 domain by fluorescence anisotropy competition assay. The essentials:
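Competition FA: preformed complex of 2 μM Shc SH2 domain protein and 10 nM FITC reference peptide in 10 mM HEPES, 150 mM NaCl pH 7.5 with 10% (v/v) DMSO; unlabeled competitors serially diluted from 500 μM. Excitation 485 nm, parallel/perpendicular emission 535 nm. Fractional binding from anisotropy; IC50 where spline (order three, three knots) reached one half.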

Calls of active or inactive are those of the source. The calls are words filed in the database; no cut-off is given here. Where a SMILES comes first, the peptide text is derived from it. [ ]: non-standard residue; d: D form. The star is where a group is joined. X2 = O=C(c1cc(N=C=S)ccc1-c1c2ccc(=O)cc-2oc2cc(O)ccc12)*; pY = N[C@@H](Cc1ccc(OP(=O)(O)O)cc1)C(=O)O; 3Amb = NCc1cccc(C(=O)O)c1; Ahx = NCCCCCC(=O)O; Ava = NCCCCC(=O)O; GABA = NCCCC(=O)O

For `CC(=O)N[C@@H](CCCNC(=N)N)C(=O)N[C@@H](CCCNC(=N)N)C(=O)N[C@@H](CCCNC(=N)N)C(=O)N[C@@H](CCCNC(=N)N)C(=O)N[C@@H](CCCNC(=N)N)C(=O)N[C@@H](CCCNC(=N)N)C(=O)N[C@@H](CCCNC(=N)N)C(=O)N[C@@H](CCCNC(=N)N)C(=O)NCCOCCOCCOCCNC(=O)[C@H](CO)NC(=O)[C@H](CC(C)C)NC(=O)CNC(=O)[C@H](CCC(N)=O)NC(=O)[C@H](Cc1ccc(OP(=O)(O)O)cc1)NC(=O)CCCCNC(=O)c1cc(N=C=S)ccc1-c1c2ccc(=O)cc-2oc2cc(O)ccc12`, in experiment [1], the outcome was Active. With `CC[C@H](C)[C@H](NC(=O)[C@H](CCCCN)NC(=O)[C@@H](NC(=O)[C@H](CCC(N)=O)NC(=O)[C@H](CCCNC(=N)N)NC(C)=O)[C@@H](C)CC)C(=O)N[C@@H](Cc1c[nH]c2ccccc12)C(=O)N[C@@H](Cc1ccccc1)C(=O)N[C@@H](CCC(N)=O)C(=O)N[C@@H](CC(N)=O)C(=O)N[C@@H](CCCNC(=N)N)C(=O)N[C@@H](CCCNC(=N)N)C(=O)N[C@@H](CCSC)C(=O)N[C@@H](CCCCN)C(=O)N[C@@H](Cc1c[nH]c2ccccc12)C(=O)N[C@@H](CCCCN)C(=O)N[C@@H](CCCCN)C(=O)NCCOCCOCCOCCNC(=O)[C@H](CO)NC(=O)[C@H](CC(C)C)NC(=O)CNC(=O)[C@H](CCC(N)=O)NC(=O)[C@H](Cc1ccc(OP(=O)(O)O)cc1)NC(=O)CCCCNC(=O)c1cc(N=C=S)ccc1-c1c2ccc(=O)cc-2oc2cc(O)ccc12`, the outcome in experiment [1] was Active. For `CC(C)C[C@H](NC(=O)CNC(=O)[C@H](CCC(N)=O)NC(=O)[C@H](Cc1ccc(OP(=O)(O)O)cc1)NC(=O)[C@H](CC(C)C)NC(=O)CNC(=O)c1cc(N=C=S)ccc1-c1c2ccc(=O)cc-2oc2cc(O)ccc12)C(=O)N[C@@H](CO)C(N)=O` (HELM PEPTIDE1{[O=C(c1cc(N=C=S)ccc1-c1c2ccc(=O)cc-2oc2cc(O)ccc12)[*:2]].G.L.[O=C([C@H](Cc1ccc(OP(=O)(O)O)cc1)N[*:1])[*:2]].Q.G.L.S.[am]}$$$$V2.0), in experiment [2], the result was inactive. Still for that read-out and setting: as for `CC(C)C[C@H](NC(=O)CNC(=O)[C@H](CCC(N)=O)NC(=O)[C@H](Cc1ccc(OP(=O)(O)O)cc1)NC(=O)CNC(=O)c1cc(N=C=S)ccc1-c1c2ccc(=O)cc-2oc2cc(O)ccc12)C(=O)N[C@@H](CO)C(N)=O` (HELM PEPTIDE1{[O=C(c1cc(N=C=S)ccc1-c1c2ccc(=O)cc-2oc2cc(O)ccc12)[*:2]].G.[O=C([C@H](Cc1ccc(OP(=O)(O)O)cc1)N[*:1])[*:2]].Q.G.L.S.[am]}$$$$V2.0), the entry is “inactive”.

What is called Kd is the free concentration of one partner at which half of the binding sites on the other are occupied at equilibrium, for simple one-to-one binding. Low values mean tighter binding, high ones weaker binding. Compound `CC(C)C[C@H](NC(=O)CNC(=O)[C@H](CCC(N)=O)NC(=O)[C@H](Cc1ccc(OP(=O)(O)O)cc1)NC(=O)c1cc(N=C=S)ccc1-c1c2ccc(=O)cc-2oc2cc(O)ccc12)C(=O)N[C@@H](CO)C(N)=O` (HELM PEPTIDE1{[O=C(c1cc(N=C=S)ccc1-c1c2ccc(=O)cc-2oc2cc(O)ccc12)[*:2]].[O=C([C@H](Cc1ccc(OP(=O)(O)O)cc1)N[*:1])[*:2]].Q.G.L.S.[am]}$$$$V2.0) yielded a Kd in experiment [3] of 12.4 µM. For the compound `CC(C)C[C@H](NC(=O)CNC(=O)[C@H](CCC(N)=O)NC(=O)[C@H](Cc1ccc(OP(=O)(O)O)cc1)NC(=O)[C@H](CC(C)C)NC(=O)CCNC(=O)c1cc(N=C=S)ccc1-c1c2ccc(=O)cc-2oc2cc(O)ccc12)C(=O)N[C@@H](CO)C(N)=O` (HELM PEPTIDE1{[O=C(c1cc(N=C=S)ccc1-c1c2ccc(=O)cc-2oc2cc(O)ccc12)[*:2]].[bAla].L.[O=C([C@H](Cc1ccc(OP(=O)(O)O)cc1)N[*:1])[*:2]].Q.G.L.S.[am]}$$$$V2.0), in experiment [3], binding was characterised by a dissociation constant (Kd) of 7.6 µM. The compound `CC(C)C[C@H](NC(=O)CNC(=O)[C@H](CCC(N)=O)NC(=O)[C@H](Cc1ccc(OP(=O)(O)O)cc1)NC(=O)CCNC(=O)c1cc(N=C=S)ccc1-c1c2ccc(=O)cc-2oc2cc(O)ccc12)C(=O)N[C@@H](CO)C(N)=O` (HELM PEPTIDE1{[O=C(c1cc(N=C=S)ccc1-c1c2ccc(=O)cc-2oc2cc(O)ccc12)[*:2]].[bAla].[O=C([C@H](Cc1ccc(OP(=O)(O)O)cc1)N[*:1])[*:2]].Q.G.L.S.[am]}$$$$V2.0) gave a Kd in experiment [3] of 1.09 µM. The IC50 is the point on the concentration scale where inhibition reaches its midpoint. A high value points to weaker potency in that assay. Turning to `CC(=O)N[C@@H](Cc1ccc(OP(=O)(O)O)cc1)C(=O)N[C@@H](CCC(N)=O)C(=O)N(CCC(C)C)CC(=O)N[C@@H](CC(C)C)C(N)=O` (HELM PEPTIDE1{[ac].[O=C([C@H](Cc1ccc(OP(=O)(O)O)cc1)N[*:1])[*:2]].Q.[CC(C)CCN(CC(=O)[*:2])[*:1]].L.[am]}$$$$V2.0), the concentration for half-maximal inhibition (IC50) in experiment [4] worked out at 17 µM.

`CCCN(CC(=O)N[C@@H](CC(C)C)C(N)=O)C(=O)[C@H](CCC(N)=O)NC(=O)[C@H](Cc1ccc(OP(=O)(O)O)cc1)NC(C)=O` (HELM PEPTIDE1{[ac].[O=C([C@H](Cc1ccc(OP(=O)(O)O)cc1)N[*:1])[*:2]].Q.[CCCN(CC(=O)[*:2])[*:1]].L.[am]}$$$$V2.0) had an IC50 in experiment [4] of 25.7 µM. Still for that read-out and setting: as for `CCN(CC(=O)N[C@@H](CC(C)C)C(N)=O)C(=O)[C@H](CCC(N)=O)NC(=O)[C@H](Cc1ccc(OP(=O)(O)O)cc1)NC(C)=O` (HELM PEPTIDE1{[ac].[O=C([C@H](Cc1ccc(OP(=O)(O)O)cc1)N[*:1])[*:2]].Q.[CCN(CC(=O)[*:2])[*:1]].L.[am]}$$$$V2.0), the figure is 19 µM; as for `CCOCCN(CC(=O)N[C@@H](CC(C)C)C(N)=O)C(=O)[C@H](CCC(N)=O)NC(=O)[C@H](Cc1ccc(OP(=O)(O)O)cc1)NC(C)=O` (HELM PEPTIDE1{[ac].[O=C([C@H](Cc1ccc(OP(=O)(O)O)cc1)N[*:1])[*:2]].Q.[CCOCCN(CC(=O)[*:2])[*:1]].L.[am]}$$$$V2.0), 33 µM; as for `COCCN(CC(=O)N[C@@H](CC(C)C)C(N)=O)C(=O)[C@H](CCC(N)=O)NC(=O)[C@H](Cc1ccc(OP(=O)(O)O)cc1)NC(C)=O` (HELM PEPTIDE1{[ac].[O=C([C@H](Cc1ccc(OP(=O)(O)O)cc1)N[*:1])[*:2]].Q.[COCCN(CC(=O)[*:2])[*:1]].L.[am]}$$$$V2.0), 56 µM. In the case of `CC(=O)N[C@@H](Cc1ccc(OP(=O)(O)O)cc1)C(=O)N[C@@H](CCC(N)=O)C(=O)N(CC(=O)N[C@@H](CC(C)C)C(N)=O)Cc1ccccc1` (HELM PEPTIDE1{[ac].[O=C([C@H](Cc1ccc(OP(=O)(O)O)cc1)N[*:1])[*:2]].Q.[O=C(CN(Cc1ccccc1)[*:1])[*:2]].L.[am]}$$$$V2.0), the IC50 in experiment [4] amounted to 18.9 µM.

Consider `CC(C)C[C@H](NC(=O)CNC(=O)[C@H](CCC(N)=O)NC(=O)[C@H](Cc1ccc(OP(=O)(O)O)cc1)NC(=O)c1cccc(CNC(=O)c2cc(N=C=S)ccc2-c2c3ccc(=O)cc-3oc3cc(O)ccc23)c1)C(=O)N[C@@H](CO)C(N)=O` ({X2-3Amb}-[pY]QGLS-NH2), for which the Kd in experiment [3] was 5 µM.

`CC(C)C[C@H](NC(=O)CNC(=O)[C@H](CCC(N)=O)NC(=O)[C@H](Cc1ccc(OP(=O)(O)O)cc1)NC(=O)CCCCCNC(=O)c1cc(N=C=S)ccc1-c1c2ccc(=O)cc-2oc2cc(O)ccc12)C(=O)N[C@@H](CO)C(N)=O` ({X2-Ahx}-[pY]QGLS-NH2): the Kd in experiment [3] is 4.7 µM. In the case of `CC(C)C[C@H](NC(=O)CNC(=O)[C@H](CCC(N)=O)NC(=O)[C@H](Cc1ccc(OP(=O)(O)O)cc1)NC(=O)[C@H](CC(C)C)NC(=O)CCCCNC(=O)c1cc(N=C=S)ccc1-c1c2ccc(=O)cc-2oc2cc(O)ccc12)C(=O)N[C@@H](CO)C(N)=O` ({X2-Ava}-L[pY]QGLS-NH2), in experiment [3], the Kd was found to be 8.9 µM. `CC(C)C[C@H](NC(=O)CNC(=O)[C@H](CCC(N)=O)NC(=O)[C@H](Cc1ccc(OP(=O)(O)O)cc1)NC(=O)CCCCNC(=O)c1cc(N=C=S)ccc1-c1c2ccc(=O)cc-2oc2cc(O)ccc12)C(=O)N[C@@H](CO)C(N)=O` ({X2-Ava}-[pY]QGLS-NH2): the Kd in experiment [3] came to 0.35 µM. Still for that read-out and setting: as for `CC(C)C[C@H](NC(=O)CNC(=O)[C@H](CCC(N)=O)NC(=O)[C@H](Cc1ccc(OP(=O)(O)O)cc1)NC(=O)[C@H](CC(C)C)NC(=O)CCCNC(=O)c1cc(N=C=S)ccc1-c1c2ccc(=O)cc-2oc2cc(O)ccc12)C(=O)N[C@@H](CO)C(N)=O` ({X2-GABA}-L[pY]QGLS-NH2), the figure is 8.6 µM; as for `CC(C)C[C@H](NC(=O)CNC(=O)[C@H](CCC(N)=O)NC(=O)[C@H](Cc1ccc(OP(=O)(O)O)cc1)NC(=O)CCCNC(=O)c1cc(N=C=S)ccc1-c1c2ccc(=O)cc-2oc2cc(O)ccc12)C(=O)N[C@@H](CO)C(N)=O` ({X2-GABA}-[pY]QGLS-NH2), 7.2 µM.
